Assay results published in paper PMC6452895 (ChemMedChem, 2019).

Legend:
MCF10A = assay: Growth inhibition; type: cell-based, human; details: normal mammary epithelial cells, K-Ras WT
In short: (§1)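 GI50 determined for growth of the test compound's target cells; values averaged across three independent experiments, each run in duplicate.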

ASPC1 = assay: Growth inhibition; type: cell-based, human; details: ASPC1, pancreatic cancer, K-Ras G12D
In short: (§2)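 Cancer cell lines were treated with test compound for growth inhibition. Each GI50 is the average of three independent experiments, each run in duplicate.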

MDA-MB-231 = assay: Growth inhibition; type: cell-based, human; details: MDA-MB-231, breast cancer, K-Ras G13D
In short: as §2

NCI-H23 = assay: Growth inhibition; type: cell-based, human; details: NCI-H23, lung cancer, K-Ras G12C
In short: as §2

HME1 = assay: Growth inhibition; type: cell-based, human; details: HME1, normal mammary epithelial cells, K-Ras WT
In short: as §1

HCT116 = assay: Growth inhibition; type: cell-based, human; details: HCT116, colon cancer, K-Ras G13D
In short: as §2

SIRT3 = target: T1, SIRT3 (Homo sapiens, UniProt Q9NTG7); assay: In vitro SIRT3 deacetylation inhibition, H3K9-Ac peptide substrate; type: biochemical; details: read-out: SIRT3 Deacetylation IC50, with 15 min pre-incubation
T1 sequence (Q9NTG7 1-399): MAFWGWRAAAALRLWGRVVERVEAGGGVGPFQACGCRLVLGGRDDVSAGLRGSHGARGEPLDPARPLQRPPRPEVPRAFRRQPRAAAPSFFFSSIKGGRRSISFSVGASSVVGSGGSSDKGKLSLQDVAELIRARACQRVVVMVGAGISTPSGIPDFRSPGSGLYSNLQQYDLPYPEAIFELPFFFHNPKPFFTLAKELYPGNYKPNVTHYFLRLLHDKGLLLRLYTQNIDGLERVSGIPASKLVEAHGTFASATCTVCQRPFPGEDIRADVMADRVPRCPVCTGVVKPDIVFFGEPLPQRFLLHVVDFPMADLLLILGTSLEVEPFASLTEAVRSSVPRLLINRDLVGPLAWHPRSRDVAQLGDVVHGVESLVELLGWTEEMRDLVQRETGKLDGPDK
In short: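 The enzyme was pre-incubated with NAD and test compound for 15 min, then substrate was added to start the deacetylation reaction. IC50 was determined under these pre-incubation conditions.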

GI50 (ASPC1): 24 ± 5 µM | GI50 (MDA-MB-231): 13 ± 4 µM | GI50 (NCI-H23): 29 ± 6 µM | GI50 (HCT116): 19 ± 1 µM | IC50 (SIRT3): > 50 µM
SMILES: CCCCCCCCCCCCCC(=S)NCCCCC(NC(=O)OCc1ccccc1)C(=O)Nc1ccccc1 (stereo not shown) [TM]
GI50 (MCF10A): > 50 µM | GI50 (HME1): > 50 µM
